ChEMBL document CHEMBL3286372, “Design, synthesis and structure-activity relationship of novel semi-synthetic flavonoids as antiproliferative agents” (2014)

What was measured:
[1] = Growth inhibition of human OVCAR4 cells after 48 hrs by coulter counting analysis; assay type: functional; conditions: OVCAR-4, 48 h
Procedure, shortened: (§1)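 Five-dose NCI-60 follow-up, 0.01–100 µM, made from DMSO stock in buffered saline (final DMSO <1%), in duplicate wells. Cells in RPMI 1640 with 10% FBS at 6×10^4 cells/ml, 37 °C, 5% CO2, 48 h. Cells diluted tenfold in saline, Coulter-counted and corrected for dilution. GI50, TGI and LC50 taken from log concentration–percent growth curves.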

[2] = Growth inhibition of human OVCAR5 cells after 48 hrs by coulter counting analysis; assay type: functional; conditions: OVCAR-5, 48 h; procedure, shortened: as §1
[3] = Growth inhibition of human OVCAR8 cells after 48 hrs by coulter counting analysis; assay type: functional; conditions: OVCAR-8, 48 h; procedure, shortened: as §1
[4] = system: SK-OV-3; experiment: Growth inhibition of human SKOV3 cells after 48 hrs by coulter counting analysis; assay type: functional; conditions: SK-OV-3, 48 h; procedure, shortened: as §1
[5] = system: 786-0; experiment: Growth inhibition of human 786-0 cells after 48 hrs by coulter counting analysis; assay type: functional; conditions: 786-0, 48 h
Procedure, shortened: (§2)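 NCI five-dose screen at 0.01-100 µM, diluted from DMSO stocks in buffered saline (final DMSO <1%). Cells at 6×10^4 cells/ml in RPMI 1640 with 10% FBS, in duplicate wells, at 37 °C under 5% CO2 for 48 h. Cells diluted tenfold in saline and Coulter-counted. GI50, TGI and LC50 taken from log concentration-growth inhibition curves.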

[6] = system: SN12C; experiment: Growth inhibition of human SN12C cells after 48 hrs by coulter counting analysis; assay type: functional; procedure, shortened: as §1
[7] = Growth inhibition of human UO31 cells after 48 hrs by coulter counting analysis; assay type: functional; conditions: UO-31, 48 h
Procedure, shortened: (§3)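 NCI five-dose screen, 0.01-100 µM, from DMSO stocks diluted in buffer saline (final DMSO <1%). Cells grown in RPMI 1640 + 10% FBS, seeded at 6×10^4 cells/ml, in duplicate wells. Exposure 48 h at 37 °C, 5% CO2. Cells diluted 10-fold in saline and counted by Coulter counter. GI50 derived from log concentration–percent growth inhibition curves. Controls carried matching PBS/saline/DMSO.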

[8] = system: DU-145; experiment: Growth inhibition of human DU145 cells after 48 hrs by coulter counting analysis; assay type: functional; conditions: DU-145, 48 h; procedure, shortened: as §2
[9] = target: Cyclin-dependent kinase 2/cyclin E1 (Homo sapiens) (UniProt P24864+P24941); experiment: Inhibition of CDK2/Cyclin E1 (unknown origin) at 20 uM after 30 mins by scintillation counting analysis relative to control; assay type: protein-complex assay
Procedure, shortened: (§4)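 Recombinant kinases, cloned, expressed and purified in-house. Radiometric ³³P-ATP assay with kinase at ~10-50 nM final and 1-5 µg peptide or protein substrate. Compound at 20 µM final, in duplicate. Reaction started by adding ATP, run 30 min at ambient temperature, then spotted on P81 phosphocellulose. Plates washed in 1% phosphoric acid and counted by scintillation. No-substrate blank subtracted. Result is mean % activity change versus DMSO control.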

[10] = target: Cyclin-dependent kinase 4/cyclin D1 (Homo sapiens) (UniProt P11802+P24385); experiment: Inhibition of CDK4/Cyclin D1 (unknown origin) at 20 uM after 30 mins by scintillation counting analysis relative to control; assay type: protein-complex assay; procedure, shortened: as §4
[11] = system: A549; experiment: Growth inhibition of human A549/ATCC cells after 48 hrs by coulter counting analysis; assay type: functional; conditions: A549, 48 h; procedure, shortened: as §2
[12] = system: HOP-62; experiment: Growth inhibition of human HOP62 cells after 48 hrs by coulter counting analysis; assay type: functional; conditions: HOP-62, 48 h; procedure, shortened: as §2
[13] = system: COLO 205; experiment: Growth inhibition of human COLO205 cells after 48 hrs by coulter counting analysis; assay type: functional; conditions: COLO 205, 48 h; procedure, shortened: as §2
[14] = system: HCT-116; experiment: Growth inhibition of human HCT116 cells after 48 hrs by coulter counting analysis; assay type: functional; conditions: HCT-116, 48 h; procedure, shortened: as §2
[15] = Growth inhibition of human HCT15 cells after 48 hrs by coulter counting analysis; assay type: functional; conditions: HCT-15, 48 h; procedure, shortened: as §2
[16] = system: KM12; experiment: Growth inhibition of human KM12 cells after 48 hrs by coulter counting analysis; assay type: functional; conditions: KM12, 48 h; procedure, shortened: as §2
[17] = system: SW-620; experiment: Growth inhibition of human SW620 cells after 48 hrs by coulter counting analysis; assay type: functional; conditions: SW-620, 48 h; procedure, shortened: as §1
[18] = system: SF-268; experiment: Growth inhibition of human SF268 cells after 48 hrs by coulter counting analysis; assay type: functional; conditions: SF-268, 48 h; procedure, shortened: as §1
[19] = system: U-251; experiment: Growth inhibition of human U251 cells after 48 hrs by coulter counting analysis; assay type: functional; conditions: U-251, 48 h; procedure, shortened: as §3
[20] = system: Malme-3M; experiment: Growth inhibition of human MALME-3M cells after 48 hrs by coulter counting analysis; assay type: functional; procedure, shortened: as §2
[21] = system: MDA-MB-435; experiment: Growth inhibition of human MDA-MB-435 cells after 48 hrs by coulter counting analysis; assay type: functional; conditions: MDA-MB-435, 48 h; procedure, shortened: as §2
[22] = system: SK-MEL-28; experiment: Growth inhibition of human SK-MEL-28 cells after 48 hrs by coulter counting analysis; assay type: functional; conditions: SK-MEL-28, 48 h; procedure, shortened: as §1
[23] = system: SK-MEL-5; experiment: Growth inhibition of human SK-MEL-5 cells after 48 hrs by coulter counting analysis; assay type: functional; conditions: SK-MEL-5, 48 h; procedure, shortened: as §1
[24] = Growth inhibition of human UACC257 cells after 48 hrs by coulter counting analysis; assay type: functional; conditions: UACC-257, 48 h; procedure, shortened: as §3
[25] = system: CCRF-CEM; experiment: Growth inhibition of human CCRF-CEM cells at 10 uM after 48 hrs by sulforhodamine B assay relative to control; assay type: functional; conditions: read-out: GI
Procedure, shortened: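 NCI-60 primary screen at a single dose of 10 µM with 48 h continuous exposure. Growth or viability read by sulforhodamine B protein staining and expressed as percent growth inhibition versus untreated cells.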

[26] = system: TK-10; experiment: Growth inhibition of human TK10 cells after 48 hrs by coulter counting analysis; assay type: functional; conditions: TK-10, 48 h; procedure, shortened: as §3
[27] = Growth inhibition of human NCI-ADR-RES cells at 10 uM after 48 hrs by sulforhodamine B assay relative to control; assay type: functional; conditions: read-out: GI
Procedure, shortened: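 NCI-60 primary screen at a single 10 µM dose. Continuous 48 h exposure, with growth or viability estimated by sulforhodamine B protein staining. Reported as percent growth inhibition of treated cells relative to untreated growth.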

[28] = Growth inhibition of human UO31 cells at 10 uM after 48 hrs by sulforhodamine B assay relative to control; assay type: functional; conditions: UO-31, 48 h, read-out: GI
Procedure, shortened: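 NCI-60 primary single-dose screen at 10 µM with continuous 48 h exposure. Cell viability/growth read by sulforhodamine B protein staining. Reported as percent growth inhibition relative to untreated cells.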

[29] = Growth inhibition of human EKVX cells after 48 hrs by coulter counting analysis; assay type: functional; procedure, shortened: as §2
[30] = read-out: LC50 (the source's name)

SMILES	GI50 [1] [µM]	GI50 [2] [µM]	GI50 [3] [µM]	GI50 [4] [µM]	GI50 [5] [µM]	GI50 [6] [µM]	GI50 [7] [µM]	GI50 [8] [µM]	inhibition [9] [%]	inhibition [10] [%]	GI50 [11] [µM]	GI50 [12] [µM]	GI50 [13] [µM]	GI50 [14] [µM]	GI50 [15] [µM]	GI50 [16] [µM]	GI50 [17] [µM]	GI50 [18] [µM]	GI50 [19] [µM]	GI50 [21] [µM]	other results
COc1c2ccoc2c(/C=C/C=O)c2oc(-c3ccccc3)cc(=O)c12	3.2	22.3	2.86	6.34	26.9	2.71	3.63	10.7	6	0	21.5	2.49	27.7	1.7	2.52	16.5	2.16	4.23	3.06	4.83	GI50 [20]: 3.47 µM; GI50 [22]: 2.73 µM; GI50 [23]: 3.04 µM; GI50 [24]: 11.5 µM
COc1c(C(=O)/C=C/c2ccccc2)c(O)cc2occc12	5.4	5.67	3.63	14.1	16.2	4.48	3.14	3.81	1	13	8.62	11.3	15.7	3.72	5.25	3.71	3.52	4.05	4.39	3.21	inhibition of growth at 10 µM [25]: 65%; GI50 [26]: 11.2 µM; inhibition of growth at 10 µM [27]: 68%; inhibition of growth at 10 µM [28]: 60%; GI50 [29]: 12.5 µM; GI50 [22]: 7.03 µM; GI50 [23]: 3.87 µM; GI50 [24]: 7.01 µM
C=CCc1c(O)c(C(=O)/C=C/c2ccccc2)c(OC)c2ccoc12	2.89	3.22	3.13	8.08	4.12	3.79	2.89	4.92	0	0	4.41	5.32	5.96	3.03	2.91	4.06	3.32	2.8	2.36	2.78	GI50 [26]: 4.96 µM; GI50 [29]: 6.13 µM; GI50 [20]: 5.8 µM; GI50 [22]: 2.49 µM; GI50 [23]: 2.66 µM; GI50 [24]: 2.56 µM
COc1c2occc2c(OC)c2c(=O)c(CN3CCOCC3)c(/C=C/c3ccc(N(C)C)cc3)oc12	2.47	2.59	5.15	2.72	1.93	2.45	1.43	1.67	0	12	2.83	2.33	1.66	2.11	2.25	1.73	2.38	2.22	2.49	2.05	inhibition of growth at 10 µM [25]: 95%; GI50 [26]: 2.46 µM; inhibition of growth at 10 µM [27]: 87%; inhibition of growth at 10 µM [28]: 63%; GI50 [29]: 2.24 µM; CC50 [13, 30]: 5.87 µM; GI50 [20]: 2.08 µM; CC50 [20, 30]: 8.65 µM; GI50 [22]: 2.3 µM; GI50 [23]: 1.09 µM; CC50 [23, 30]: 4.99 µM; GI50 [24]: 2.54 µM
